Reference: publication PMC6139374 (Cell, 2018)
Where “and” joins values, the source holds several entries; their conditions need not be identical. Equal entries are not always repeated. Where no end group is shown, it is not given here. Side-chain parts run from the residue outwards. [ ]: non-standard residue; d: D form. Dap = NC[C@H](N)C(=O)O

Experiments:
[1] = target: FL-Akt1-pThr308/pSer473 (A1) and FL-Akt1-pThr308/2pSer477,Thr479 (A6) (Homo sapiens, UniProt P31749); test: Kinase inhibition assays with Akt inhibitors; assay type: biochemical; details: 250 μM ATP, 20 μM GSK3 peptide
Sequence of FL-Akt1-pThr308/pSer473 (A1) and FL-Akt1-pThr308/2pSer477,Thr479 (A6) (P31749 whole entry, the tested form may be a part): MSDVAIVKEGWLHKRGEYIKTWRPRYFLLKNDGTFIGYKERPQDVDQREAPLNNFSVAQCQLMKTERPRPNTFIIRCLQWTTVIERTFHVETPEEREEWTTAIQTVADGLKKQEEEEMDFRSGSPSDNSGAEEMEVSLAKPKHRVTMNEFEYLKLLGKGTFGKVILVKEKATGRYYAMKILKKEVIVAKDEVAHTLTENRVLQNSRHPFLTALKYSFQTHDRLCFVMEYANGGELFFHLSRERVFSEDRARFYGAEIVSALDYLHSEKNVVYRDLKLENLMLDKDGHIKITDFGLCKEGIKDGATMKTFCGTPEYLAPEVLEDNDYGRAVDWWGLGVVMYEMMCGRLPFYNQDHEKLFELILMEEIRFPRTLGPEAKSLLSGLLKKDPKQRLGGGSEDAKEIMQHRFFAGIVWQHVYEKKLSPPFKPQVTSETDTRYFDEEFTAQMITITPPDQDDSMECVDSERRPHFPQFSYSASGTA

Akt1 PH domain [2] = target: T1, Akt1 PH domain (Homo sapiens, UniProt P31749); test: Competition binding assay displacing fluorescein-labeled PIP3; details: competition with fluorescein-labeled PIP3
T1 sequence (P31749 1-121): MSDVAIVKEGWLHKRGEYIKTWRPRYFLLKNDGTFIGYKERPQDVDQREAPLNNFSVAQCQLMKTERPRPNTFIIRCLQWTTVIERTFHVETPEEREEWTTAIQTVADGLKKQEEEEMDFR
Method in brief: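 Competition format: 50 nM fluorescein-labeled soluble PIP3 with 1 μM Akt PH domain and varied unlabeled soluble phosphoinositide competitor (PIP3 di-C6 or PI(3,4)P2 di-C8). Buffer was 50 mM HEPES pH 7.5, 2 mM DTT, 0.05 mg/ml ovalbumin; incubated 30 min at room temperature, then fluorescence anisotropy read. Sigmoidal fit gave IC50, converted to Ki using free labeled ligand, free PH domain and probe Kd.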

[3] = target: non-C-terminally phosphorylated Akt1 (A2) (Homo sapiens, UniProt P31749); test: Kinase assay, effect of phosphoinositides on activity; assay type: biochemical; details: 250 μM ATP, 20 μM GSK3 peptide, 10 mM MgCl2
Sequence of non-C-terminally phosphorylated Akt1 (A2) (P31749 whole entry): as the sequence (P31749 whole entry, the tested form may be a part) above
Method in brief: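 Also present: 250 μM ATP with 32P-γ-ATP and 20 μM biotinylated GSK3 peptide. Added either 400 μM DOPC vesicles with 5 mol% PIP3 or 20 μM soluble PI(3,4)P2 (di-C8). Product was captured on 30 kDa filters and counted by scintillation; runs done at least twice.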

GSK3 peptide substrate = test: Radiometric kinase assay, steady-state kinetics of semisynthetic Akt1 forms; assay type: biochemical; details: for catalytic efficiency (kcat/Km), fold lower relative to A1: compared with pThr308/pSer473 form A1; for kcat/Km, within fold of that of A2: low kcat/Km, compared with non-C-terminally phosphorylated enzyme A2
[4] = target: FL-Akt1-pThr308/pSer473 (A1) (Homo sapiens, UniProt P31749); test: Fluorescence anisotropy binding of soluble PIP3; details: fluorescein-labeled soluble PIP3 (di-C6), 50 nM
Sequence of FL-Akt1-pThr308/pSer473 (A1) (P31749 whole entry): as the sequence (P31749 whole entry, the tested form may be a part) above
Method in brief: (§1)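 Varying concentrations of semisynthetic full-length Akt1 were mixed with 50 nM fluorescein-labeled soluble PIP3 (di-C6). Buffer was 50 mM HEPES pH 7.5, 2 mM DTT, 0.05 mg/ml ovalbumin; incubated 30 min at room temperature. Fluorescence anisotropy was recorded at 23°C.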

[5] = target: FL-Akt1-pThr308/non-p C tail (A2) (Homo sapiens, UniProt P31749); test: Fluorescence anisotropy binding of soluble PIP3; details: stated as nearly identical to the value for A1
Sequence of FL-Akt1-pThr308/non-p C tail (A2) (P31749 whole entry): as the sequence (P31749 whole entry, the tested form may be a part) above
Method in brief: as §1

[6] = target: non-phosphorylated FL-Akt1 (A9) (Homo sapiens, UniProt P31749); test: Fluorescence anisotropy binding of soluble PIP3; details: fluorescein-labeled soluble PIP3, 50 nM
Sequence of non-phosphorylated FL-Akt1 (A9) (P31749 whole entry): as the sequence (P31749 whole entry, the tested form may be a part) above
Method in brief: as §1

[7] = target: FL-Akt1-pThr308, pSer477,pThr479 (A6) (Homo sapiens, UniProt P31749); test: Fluorescence anisotropy binding of soluble PIP3
Sequence of FL-Akt1-pThr308, pSer477,pThr479 (A6) (P31749 whole entry): as the sequence (P31749 whole entry, the tested form may be a part) above
Method in brief: as §1

Akt1 PH domain [8] = target: T1, Akt1 PH domain; test: Fluorescent binding assay of PIP3 with Mg addition; details: Mg addition up to 10 mM
[9] = target: pSer477,pThr479 Akt1 (A6) (Homo sapiens, UniProt P31749); test: Kinase assay, effect of PIP3 on activity; assay type: biochemical; details: addition of excess soluble PIP3
Sequence of pSer477,pThr479 Akt1 (A6) (P31749 whole entry): as the sequence (P31749 whole entry, the tested form may be a part) above

Akt1 = Akt1 (human, UniProt P31749 1-480); test: kinase inhibition assay
Sequence of Akt1 (P31749 whole entry): as the sequence (P31749 whole entry, the tested form may be a part) above

[10] = target: non-C-terminally phosphorylated Akt1, C-terminally labeled with fluorescein (human) (UniProt P31749); test: fluorescence polarisation

Molecule: CC(C)NC[C@@H](C(=O)N1CCN(c2ncnc3c2[C@H](C)C[C@H]3O)CC1)c1ccc(Cl)cc1 [GDC0068]
- apparent Ki ratio, A6 relative to A1 ([1]; Ki lower for A1, higher for A6): 8 fold

Molecule: NC1(c2ccc(-c3nc4ccn5c(=O)[nH]nc5c4cc3-c3ccccc3)cc2)CCC1 [MK2206]
- sensitivity of A6 relative to A1 to the inhibitor [1]: distinct sensitivities

Molecule: CCCCCCCC(=O)OC[C@H](COP(=O)(O)O[C@H]1[C@H](O)[C@@H](O)[C@H](OP(=O)(O)O)[C@@H](OP(=O)(O)O)[C@H]1O)OC(=O)CCCCCCC [soluble PI(3,4)P2]
- binding to Akt1 PH domain (Akt1 PH domain [2]): high affinity
- stimulation of enzymatic activity of A2 [3]: did not stimulate

Molecule: A1: semisynthetic full-length Akt1, pThr308/pSer473
- catalytic efficiency, fold larger than that of Asp473 form A4 (GSK3 peptide substrate; A1 vs A4): > 100 fold and 100 fold
- kcat/Km, fold greater than that of A2 (GSK3 peptide substrate; pThr308 set of full-length Akt1, v/[E] vs [ATP]): about 500 fold

Molecule: A3: full-length Akt1 pSer473 form lacking phosphorylation at Thr308
- catalytic efficiency (kcat/Km), fold lower relative to A1 (GSK3 peptide substrate): 500 fold

Molecule: A4: full-length Akt1 pThr308, Asp473 form
- kcat/Km, within fold of that of A2 (GSK3 peptide substrate): ≤ 3 fold

Molecule: A5: full-length Akt1 pThr308, triply phosphorylated C-tail form
- activity, fold more active than A1 (GSK3 peptide substrate; compared with pSer473 form A1): ~ 2 fold

Molecule: A6: full-length Akt1 pThr308 with pSer477/pThr479
- catalytic efficiency (kcat/Km), fold lower relative to A1 (GSK3 peptide substrate): 8 fold

Molecule: A7: full-length Akt1 pThr308, pSer477 form
- kcat/Km, within fold of that of A2 (GSK3 peptide substrate): ≤ 3 fold

Molecule: A8: full-length Akt1 pThr308, pSer479 form as printed
- kcat/Km, within fold of that of A2 (GSK3 peptide substrate): ≤ 3 fold

Molecule: A12: R144A point mutation in the context of pSer473 Akt1
- catalytic efficiency (kcat/Km), fold lower relative to A1 (GSK3 peptide substrate): ~ 50 fold

Molecule: phosphatidyl inositol 3,4,5-triphosphate [soluble PIP3]
- Kd [4]: ~200 nM
- Kd [5]: ~200 nM
- Kd [6]: 90 nM
- Kd, fold greater than for A1 or A2 ([7]; A6 vs A1 or A2, weakened binding): 4 fold
- Kd ([7]; fluorescein-labeled soluble PIP3, 50 nM): 800 nM
- increase of Kd on Mg addition (Akt1 PH domain [8]): ~ 3 fold
- stimulation of enzymatic activity of A2 [3]: did not stimulate
- effect on catalytic activity of A6 [9]: minimally impacted

Molecule: GRPRTT[Dap]([Ac-ATP‑γS])FAE [GSK3 peptide-ATP conjugate bisubstrate analog]
- Ki (Akt1): 3600 nM

B1: GST-PDK1 (enzyme)
chain: MARTTSQLYDAVPIQSSVVLCSCPSPSMVRTQTESSTPPGIPGGSRQGPAMDGTAAEPRPGAGSLQHAQPPPQPRKKRPEDFKFGKILGEGSFSTVVLARELATSREYAIKILEKRHIIKENKVPYVTRERDVMSRLDHPFFVKLYFTFQDDEKLYFGLSYAKNGELLKYIRKIGSFDETCTRFYTAEIVSALEYLHGKGIIHRDLKPENILLNEDMHIQITDFGTAKVLSPESKQARANSFVGTAQYVSPELLTEKSACKSSDLWALGCIIYQLVAGLPPFRAGNEYLIFQKIIKLEYDFPEKFFPKARDLVEKLLVLDATKRLGCEEMEGYGPLKAHPFFESVTWENLHQQTPPKLTAYLPAMSEDDEDCYGNYDNLLSQFGCMQVSSSSSSHSLSASDTGLPQRSGSNIEQYIHDLDSNSFELDLQFSEDEKRLLLEKQAGGNPWHQFVENNLILKMGPVDKRKGLFARRRQLLLTEGPHLYYVDPVNKVLKGEIPWSQELRPEAKNFKTFFVHTPNRTYYLMDPSGNAHKWCRKIQEVWRQRYQSHPDAAVQ
- Kd [10]: 200 nM

B2: A16: Δ143-Akt1-pThr308 construct possessing Asp473 (protein, UniProt P31749 1-480, looked up, variant del1-143 S473D)
RAC-alpha …: RVTMNEFEYLKLLGKGTFGKVILVKEKATGRYYAMKILKKEVIVAKDEVAHTLTENRVLQNSRHPFLTALKYSFQTHDRLCFVMEYANGGELFFHLSRERVFSEDRARFYGAEIVSALDYLHSEKNVVYRDLKLENLMLDKDGHIKITDFGLCKEGIKDGATMKTFCGTPEYLAPEVLEDNDYGRAVDWWGLGVVMYEMMCGRLPFYNQDHEKLFELILMEEIRFPRTLGPEAKSLLSGLLKKDPKQRLGGGSEDAKEIMQHRFFAGIVWQHVYEKKLSPPFKPQVTSETDTRYFDEEFTAQMITITPPDQDDSMECVDSERRPHFPQFDYSASGTA
modifications: pThr308
- kcat/Km, within fold of each other (GSK3 peptide substrate; Δ143-Akt1-pThr308 constructs A15-A18): ≤ 3 fold
